Bioassay records from PubChem BioAssay.
PGC1a acetyl inh: modulators of PGC1a acetylation. U2OS PGC1a acetylation, AlphaScreen anti-acetyl-lysine; with virally co-expressed GCN5 acetyltransferase. inhibition, % at 15.6 µM. 350,000 compounds, 0.17% hits. AID 651687;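 active = every replicate shows inhibition of at least 40%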
S100A4 inh HTS: inhibitors of human S100A4 binding to myosin IIA peptide; S100A4/TAMRA-MyoIIA peptide fluorescence polarization; 360,000 compounds, 0.14% hits; P26447; inhibition, % at 10.7 µM;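 active = mean inhibition of at least 70% across replicates, with every replicate also reaching that level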
Target sequence (P26447 whole entry, looked up): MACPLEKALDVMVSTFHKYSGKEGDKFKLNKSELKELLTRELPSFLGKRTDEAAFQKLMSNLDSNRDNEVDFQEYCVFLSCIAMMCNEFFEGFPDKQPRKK
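assay system = human S100A4 monomer with TAMRA-labelled myosin IIA peptide | also added = labelled myosin peptide probe, 5 nM | incubation = 5 min between mix addition and reading | control set = DMSO and TFP controls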
SIRT5 block: inhibitors of human sirtuin-5 desuccinylase | Purified SirT5, succinyl-peptide AMC, trypsin-coupled fluorescence | inhibition, % at 15 µM | 330,000 compounds, 1.1% hits | AID 652115; in the data active = inhibition above about 15%
Target sequence (Q9NXA8 whole entry, looked up): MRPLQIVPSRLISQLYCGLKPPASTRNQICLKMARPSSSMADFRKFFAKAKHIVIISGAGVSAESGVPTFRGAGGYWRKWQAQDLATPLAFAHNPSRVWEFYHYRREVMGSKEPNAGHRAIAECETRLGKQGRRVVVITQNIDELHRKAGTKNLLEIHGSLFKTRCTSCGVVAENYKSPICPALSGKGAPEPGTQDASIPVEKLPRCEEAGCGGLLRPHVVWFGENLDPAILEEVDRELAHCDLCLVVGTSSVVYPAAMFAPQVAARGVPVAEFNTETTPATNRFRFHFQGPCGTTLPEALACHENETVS
C2C12 statin: suppressors of simvastatin-induced myotoxicity in C2C12 myotubes; ATP luminescence, 48 h; scaled: DMSO 0, geranylgeraniol control 100; rescue of ATP level, % at 7.49 µM; 330,000 compounds, 0.78% hits; AID 602340;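 active = mean ATP rescue above about 67%, or every replicate alone reaching that limit, limit read from the data, passing the limit was not always enough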;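 note: myotubes were challenged with 10 µM simvastatin during compound exposure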
DENV2 CPE rescue: DENV2-induced cell death inhibition; DENV2-infected cells, cytopathic effect rescue, plate reader; CPE inhibition, % at 9.99 µM; 350,000 compounds, 1.7% hits; AID 651640; in the data active = CPE inhibition above about 20%, passing the limit was not always enough; tested in BHK-21 cells
A number is an active result; i = inactive; ? = inconclusive; nt = not tested or not shown. A selection: hits, their analogues and other compounds. The true share with any hit is near 2.9%.

SMILES | PGC1a acetyl inh | S100A4 inh HTS | SIRT5 block | C2C12 statin | DENV2 CPE rescue
CCNC(=O)C[C@H]1CC[C@H]2[C@@H](COC[C@@H](O)CN2C(=O)C2CC2)O1 | i | i | i | i | i
O=C(NCc1ccc(F)cc1)[C@H]1[C@H](CO)[C@H]2Cn3c(cccc3=O)[C@H]2N1Cc1ccccn1 | i | i | i | i | i
CCS(=O)(=O)Nc1ccc2c(c1)C(=O)N(C)C[C@@H](OC)[C@@H](C)CN[C@H](C)CO2 | nt | i | i | i | 55
C[C@H]1CCCCO[C@H](CN(C)CC2CCCCC2)[C@@H](C)CN([C@@H](C)CO)C(=O)c2cc(NS(=O)(=O)c3cn(C)cn3)ccc2O1 | nt | i | i | i | i
C[C@H]1CN([C@@H](C)CO)C(=O)Cc2cc(NC(=O)NC3CCCCC3)ccc2O[C@@H]1CN(C)Cc1ccc(C(=O)Nc2ccccc2N)cc1 | i | i | i | nt | 32
C[C@H](CO)N1C[C@H](C)[C@@H](CN(C)Cc2ccc(C(F)(F)F)cc2)Oc2ccc(NC(=O)CCCCCC(=O)Nc3ccccc3N)cc2CC1=O | i | i | i | 106.5 | i
C[C@@H]1CN([C@H](C)CO)C(=O)c2cc(NS(=O)(=O)c3ccc(Cl)cc3)ccc2O[C@@H]1CN(C)C(=O)Nc1ccccc1 | i | i | i | 82 | i
COc1ccc(S(=O)(=O)N(C)C[C@H]2OCCCC[C@H](C)Oc3ccc(NS(=O)(=O)c4ccc(Cl)cc4)cc3C(=O)N([C@H](C)CO)C[C@@H]2C)cc1 | nt | i | i | nt | i
C[C@@H]1CN([C@@H](C)CO)C(=O)c2cc(NC(=O)NC3CCCCC3)ccc2O[C@@H](C)CCCCO[C@H]1CN(C)C(=O)C1CCCCC1 | nt | i | i | i | i
Cc1ccc(C(C(=O)NCc2ccco2)N(C(=O)Cn2nnc3ccccc32)c2ccccc2)o1 (centres undefined) | i | nt | nt | i | nt
Cn1c(=O)c2cc(S(=O)(=O)NC(C(=O)Nc3cccc(F)c3)c3ccccc3)ccc2n(C)c1=O (centres undefined) | i | i | nt | nt | 78
O=C(O)c1cc(Cl)ccc1-c1ccc(/C=C/c2cc(C(F)(F)F)[nH]c(=O)n2)o1 | i | i | 20 | nt | i
C[C@H](CO)N1C[C@H](C)[C@H](CN(C)C(=O)CCCN(C)C)OCCCC[C@H](C)Oc2ccc(NS(=O)(=O)c3cccs3)cc2C1=O | i | i | i | nt | 55
COc1ccc2c3c(n(C)c2c1)[C@H](CO)N(C(=O)C1CCCC1)CC31CCN(C(=O)Nc2cccc(F)c2)CC1 | nt | i | i | nt | 28
COc1ccc(NC(=O)N2C[C@H]3[C@@H](c4ccccc42)[C@H](CO)N3C(=O)C2CC2)cc1 | i | nt | i | i | i
O=C(NCC[C@@H]1CC[C@@H](NC(=O)Nc2cc(F)ccc2F)[C@@H](CO)O1)Nc1ccc(Cl)cc1 | i | i | i | i | i
O=C(C1CC1)N1[C@H](CO)[C@H](c2ccccc2)C12CN(CCC(F)(F)F)C2 | i | i | i | nt | i
CC1(C)Oc2ccc3ccc(=O)oc3c2CC1O (centres undefined) | i | i | i | i | i
CN1C(=O)c2cc(NC(=O)c3cccc(F)c3)ccc2OC[C@H]2O[C@H](CC(=O)O)CC[C@H]21 | i | nt | nt | i | i
O=C1Nc2ccccc2C(=O)N(C2CCCC2)C1C(=O)NC1CC1 (centres undefined) | nt | i | i | nt | 35
C[C@@H]1CN([C@H](C)CO)S(=O)(=O)c2ccc(-c3ccncc3)cc2O[C@H]1CN(C)C(=O)C1CC1 | i | i | i | i | ?
COCC(=O)N1CCC2CC1c1cc(Cl)ccc12 (centres undefined) | i | i | 22 | i | i
CC(C)(C)OC(=O)N1CCC[C@H]1c1nnc(SCc2cccc(Cl)c2)o1 | nt | i | 23 | nt | i
O=C(C[C@@H]1CC[C@@H]2[C@H](COC[C@H](O)CN2Cc2cc(F)cc(F)c2)O1)NC1CCCC1 | i | i | i | i | i
CCNC(=O)[C@@H]1[C@@H](CO)[C@@H]2Cn3c(ccc(-c4cccnc4)c3=O)[C@@H]2N1Cc1ccc2c(c1)OCO2 | nt | i | 23 | i | i
SMILES | PGC1a acetyl inh | S100A4 inh HTS | SIRT5 block | C2C12 statin | DENV2 CPE rescue
CC1=C([C@H](O)CCc2ccccc2)[C@H](CO)n2c(=O)n(-c3ccccc3)c(=O)n2C1 | i | i | i | nt | 36.0
Cc1cc(C(=O)Nc2cccc3c2O[C@H](CN(C)C(=O)Nc2ccc(C(F)(F)F)cc2)[C@@H](C)CN([C@H](C)CO)C3=O)n(C)n1 | i | i | i | i | 38.3
C[C@H]1CN([C@@H](C)CO)C(=O)c2cc(NS(=O)(=O)c3cccs3)ccc2O[C@@H]1CN(C)Cc1ccc2c(c1)OCO2 | i | i | i | i | i
COc1ccc2ccccc2c1/C=N/NC(=O)c1nnn(-c2nonc2N)c1C(C)C | i | i | 28.3 | i | i
COc1cccc(CNC(=O)C2CCCN(c3cnccn3)C2)c1 (centres undefined) | i | i | i | i | i
CC(C)CC#Cc1ccc2c(c1)O[C@@H](CN(C)S(=O)(=O)c1cccc(F)c1)[C@H](C)CN([C@@H](C)CO)S2(=O)=O | i | i | 17 | i | i
C[C@@H]1CCCCO[C@H](CN(C)C(=O)NC2CCCCC2)[C@H](C)CN([C@@H](C)CO)C(=O)c2cc(NC(=O)Nc3cccc4ccccc34)ccc2O1 | i | i | i | ? | i
CC(C)C[C@H](NC(=O)c1nc[nH]c1C(=O)NC1CCN(C(=O)OC(C)(C)C)CC1)C(=O)OCc1ccccc1 | i | i | i | i | i
N#Cc1ccc(C(=O)OCC(=O)N2CCN(C(=O)c3ccco3)CC2)cc1 | i | i | 23 | i | i
CCc1ccccc1NC(=O)Cn1cccc1C1=NC(c2ccccc2)CO1 (centres undefined) | i | nt | nt | nt | nt
COCC(=O)Nc1ccc2c(c1)[C@@H]1C[C@H](CC(=O)N3CCCCC3)O[C@@H](CO)[C@@H]1O2 | i | nt | nt | i | i
CC[C@H]1CN2CCc3cc(OC)c(OC)cc3C2C[C@@H]1C[C@H]1NCCc2cc(OC)c(OC)cc21 (some centres undefined) | nt | i | i | 80.6 | i
Cn1c(-c2ccc(F)cc2)cnc1NCc1ccc(F)cc1 | i | nt | nt | 121.6 | nt
O=C(Cc1nnc(NC(=O)Nc2ccc(Cl)cc2)s1)NCc1ccccc1 | nt | i | 38 | nt | i
C[C@H](NC(=O)C[C@H]1CC[C@@H]2[C@H](COC[C@@H](O)CN2C(=O)Nc2cccc(F)c2)O1)c1ccccc1 | i | i | i | i | i
O=S(=O)(c1ccc(OCC(O)CN2CCCC2)cc1)N1CCOCC1 (centres undefined) | i | nt | nt | i | nt
COc1ccc(C2=NN(CCC(=O)NC3CCCCCC3)C(=O)CC2)cc1 | i | i | i | i | i
COc1ccc(Nc2c[nH]c(=O)[nH]c2=O)cc1 | i | i | i | i | i
COc1cc(OC)c(NC(=O)CCNS(=O)(=O)c2cc(Br)cnc2N)cc1Cl | i | nt | nt | 94 | nt
